Assay results from ChEMBL document CHEMBL1811907, “Chemical and biological evaluation of dipeptidyl boronic acid proteasome inhibitors for use in prodrugs and pro-soft drugs targeting solid tumors” (J Med Chem, 2011).

Legend:
HEK293 [1] = experiment: Metabolic stability in human HEK293 cells assessed as aminopeptidase-mediated compound degradation at 10^-4 M after 24 hrs by LCMS analysis; format: ADME, cell-based; settings: hek293, 24 h, 100 µM
Method in brief: (§1)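 Intact cells, 2 × 10⁶ in 900 μL medium, incubated with inhibitor at 10⁻⁴ M for 24 h, 37 °C, 5% CO₂. Aliquots taken at time points and quenched in 1 M HCl containing Trp-Tyr internal standard. Analysed by ESI LCMS on C18 reversed phase.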

[2] = Ratio of CC50 for human follicular small-cell lymphocytic leukemia cells to IC50 for intracellular chymotrypsin-like activity of 20S proteasome in human HEK293 cells
HEK293 [3] = experiment: Ratio of IC50 for intracellular chymotrypsin-like activity of 20S proteasome in human HEK293 cells to IC50 for in vitro chymotrypsin-like activity of 20S proteasome; format: cell-based
[4] = Ratio of CC50 for human follicular small-cell lymphocytic leukemia cells to IC50 for chymotrypsin-like activity of 20S proteasome at pH 2.0
[5] = Metabolic stability in human FSCLL cells assessed as cell lysate-mediated compound degradation at 10^-4 M after 24 hrs by LCMS analysis; format: ADME, cell-based; settings: 100 µM
[6] = Inhibition of intracellular chymotrypsin-like activity of 20S proteasome in human HEK293 cells after 24 hrs by fluorescence plate reader; format: cell-based; settings: HEK293, 24 h
Method in brief: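 HEK 293 ZsGreen proteasome-sensor cells (stable ZsGreen–ornithine decarboxylase degron fusion, G418 maintenance) seeded 3.2 × 10⁴ per well, grown 24 h. Then 24 h with inhibitor at 37 °C, 5% CO₂. Cells lysed in HEPES/EDTA/5% Triton buffer for 1 h; fluorescence ex 485/em 535 nm. Quadruplicates; variable-slope sigmoidal fit.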

[7] = Cytotoxicity against human FSCLL cells after 24 hrs by MTT assay; format: cell-based
Method in brief: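 Cells seeded at 3.2 × 10⁴ per well, grown 24 h at 37 °C, 5% CO₂, then exposed to inhibitor dilutions 24 h. Inhibitor from 0.1 M ethanol stock, pre-equilibrated overnight in pH 2.0 or pH 7.6 buffer. MTT (5 mg/mL) added for 3 h; formazan dissolved overnight in acidic Triton/isopropanol; A570 read. Quadruplicates; variable-slope sigmoidal fit.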

HEK293 [8] = experiment: Metabolic stability in human HEK293 cells assessed as cell lysate-mediated compound degradation at 10^-4 M after 24 hrs by LCMS analysis; format: ADME, cell-based; settings: hek293, 24 h, 100 µM
[9] = Metabolic stability in human FSCLL cells assessed as aminopeptidase-mediated compound degradation at 10^-4 M after 24 hrs by LCMS analysis; format: ADME, cell-based; settings: 100 µM; method in brief: as §1
[10] = Inhibition of chymotrypsin-like activity of 20S proteasome using suc-LLVY-AMC as substrate preincubated for 10 mins before substrate addition at pH 2.0 by fluorescence assay
Method in brief: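 Inhibitor from 0.1 M ethanol stock diluted into pH 2.0 buffer (0.148 M HCl, 0.052 M KCl) and equilibrated overnight at room temperature (24 h per text). 20S proteasome SDS-activated, preincubated 10 min with inhibitor; Suc-LLVY-AMC added; fluorescence (ex 360/em 460 nm) read after 30 min. Assay-well pH checked. Quadruplicates; variable-slope sigmoidal fit.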

[11] = Inhibition of chymotrypsin-like activity of 20S proteasome using suc-LLVY-AMC as substrate preincubated for 10 mins before substrate addition at pH 7.6 by fluorescence assay
Method in brief: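 Inhibitor from 0.1 M ethanol stock diluted into pH 7.6 buffer (25 mM HEPES, 0.5 mM EDTA) and equilibrated overnight at room temperature (24 h per text). SDS-activated 20S proteasome preincubated 10 min with inhibitor before Suc-LLVY-AMC; fluorescence ex 360/em 460 nm after 30 min. Quadruplicates; variable-slope sigmoidal fit.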

Mus musculus = organism: Mus musculus; experiment: Inhibition of proteasome in mouse tumor cells relative to inhibition in blood cells; format: subcellular; settings: concentration not given here

Compound | Stability (HEK293 [1]) | Ratio CC50/IC50 [2] | Ratio IC50 (HEK293 [3]) | Ratio CC50/IC50 [4] | Stability [5] | IC50 [6] | CC50 at 24 h [7] | Stability (HEK293 [8]) | Stability [9] | IC50 [10] | IC50 [11] | inhibition (Mus musculus)
CC(C)C[C@H](NC(=O)[C@H](C)N)B(O)O | Stable | <0.3 | > 200 | 64 | Stable | > 10000 nM | 3200 nM | Stable | Stable | 50 nM | 360 nM | –
CC(C)C[C@H](NC(=O)[C@H](Cc1ccccc1)NC(=O)[C@@H](N)CC(C)C)B(O)O | – | – | – | – | Unstable | – | – | Unstable | – | – | – | –
CNCC(=O)N[C@@H](CC(C)C)B(O)O | – | <0.07 | > 260 | 4.1 | – | > 10000 nM | 160 nM | – | – | 39 nM | 2200 nM | –
CC(C)C[C@H](NC(=O)[C@@H](N)Cc1c[nH]c2ccccc12)B(O)O | – | <0.4 | > 30 | 14 | – | > 1000 nM | 400 nM | – | – | 29 nM | 100 nM | –
CC(C)C[C@H](NC(=O)[C@@H](N)Cc1ccccc1)B(O)O | Stable | <0.01 | > 270 | 2.4 | Stable | > 10000 nM | 90 nM | Stable | Stable | 37 nM | 140 nM | –
CC(C)C[C@H](NC(=O)[C@@H](N)C(C)(C)C)B(O)O | – | <0.07 | > 110 | 7 | – | > 10000 nM | 710 nM | – | – | 100 nM | 150 nM | –
CC(C)C[C@H](NC(=O)[C@@H](N)C1CCCCC1)B(O)O | – | – | > 40 | – | – | > 10000 nM | – | – | – | 240 nM | 900 nM | –
CC(C)C[C@H](NC(=O)[C@@H](N)CO)B(O)O | – | <0.2 | > 50 | 8.9 | – | > 10000 nM | 1700 nM | – | – | 190 nM | 1100 nM | –
CC(C)C[C@H](NC(=O)[C@@H](N)Cc1cnc[nH]1)B(O)O | – | – | > 20 | – | – | > 1000 nM | – | – | – | 510 nM | 5200 nM | –
CCCC[C@H](N)C(=O)N[C@@H](CC(C)C)B(O)O | – | <0.1 | > 130 | 13 | – | > 10000 nM | 950 nM | – | – | 75 nM | 300 nM | –
CC[C@H](N)C(=O)N[C@@H](CC(C)C)B(O)O | – | <0.2 | > 90 | 14 | – | > 10000 nM | 1500 nM | – | – | 110 nM | 300 nM | –
CC(C)C[C@H](NC(=O)[C@@H](N)Cc1ccc(O)cc1)B(O)O | – | <0.02 | > 240 | 4 | – | > 10000 nM | 160 nM | – | – | 42 nM | 120 nM | –
CC(C)C[C@H](NC(=O)[C@@H](N)Cc1c(F)c(F)c(F)c(F)c1F)B(O)O | – | – | 20 | – | – | 3300 nM | – | – | – | 170 nM | 470 nM | –
CC(C)C[C@H](NC(=O)[C@@H](N)Cc1ccc2ccccc2c1)B(O)O | – | – | 13 | – | – | 450 nM | – | – | – | 33 nM | 220 nM | –
CC(C)C[C@H](NC(=O)CNC(=O)c1cc(Cl)ccc1Cl)B1OC(=O)CC(CC(=O)O)(C(=O)O)O1 (stereo partly drawn) | – | – | – | – | – | – | – | – | – | – | – | 74.9%
CC(C)C[C@H](NC(=O)[C@H](CO)NC(=O)c1cnccn1)B(O)O | – | 0.08 | 150 | 13 | – | 2500 nM | 210 nM | – | – | 16 nM | 18 nM | –
CC(C)C[C@H](NC(=O)[C@@H](N)CC(C(=O)O)C(=O)O)B(O)O | – | – | > 20 | – | – | > 10000 nM | – | – | – | 600 nM | 3000 nM | –
CC(C)C[C@H](NC(=O)[C@@H](NC(=O)c1cnccn1)[C@@H](C)O)B(O)O | – | 0.12 | 65 | 8 | – | 790 nM | 100 nM | – | – | 12 nM | 25 nM | –

Compound | Stability (HEK293 [1]) | Ratio CC50/IC50 [2] | Ratio IC50 (HEK293 [3]) | Ratio CC50/IC50 [4] | Stability [5] | IC50 [6] | CC50 at 24 h [7] | Stability (HEK293 [8]) | Stability [9] | IC50 [10] | IC50 [11] | inhibition (Mus musculus)
CC(C)C[C@H](NC(=O)[C@@H](N)Cc1cccc(F)c1)B(O)O | – | – | 16 | – | – | 1300 nM | – | – | – | 82 nM | 110 nM | –
CCC[C@H](N)C(=O)N[C@@H](CC(C)C)B(O)O | – | <0.1 | > 90 | 10 | – | > 10000 nM | 1100 nM | – | – | 110 nM | 540 nM | –
CC(C)C[C@H](NC(=O)[C@@H](NC(=O)c1cnccn1)C(C)(C)O)B(O)O | – | – | 15 | – | – | 520 nM | – | – | – | 34 nM | 28 nM | –
CC(C)C[C@H](NC(=O)[C@@H](N)Cc1ccc(F)c(F)c1)B(O)O | – | – | 26 | – | – | 2100 nM | – | – | – | 81 nM | 150 nM | –
CC(C)C[C@H](NC(=O)CN(C)C)B(O)O | – | – | > 280 | – | – | > 10000 nM | – | – | – | 36 nM | 610 nM | –
CC(C)C[C@H](NC(=O)[C@@H](N)Cc1ccc(F)cc1)B(O)O | – | <0.01 | > 170 | 1.3 | – | > 10000 nM | 79 nM | – | – | 60 nM | 130 nM | –
CC(C)C[C@H](NC(=O)[C@@H](N)[C@@H](C)O)B(O)O | – | <0.3 | > 120 | 30 | – | > 10000 nM | 2500 nM | – | – | 80 nM | 450 nM | –
CC(C)C[C@H](NC(=O)[C@@H](N)Cc1ccc(-c2ccccc2)cc1)B(O)O | – | – | 30 | – | – | 1400 nM | – | – | – | 50 nM | 400 nM | –
CC(C)C[C@H](NC(=O)[C@@H](N)C(c1ccccc1)c1ccccc1)B(O)O | – | – | 9 | – | – | 1000 nM | – | – | – | 110 nM | 350 nM | –
CC(C)C[C@H](NC(=O)CNC(=O)c1cnccn1)B(O)O | – | – | 16 | – | – | 1800 nM | – | – | – | 110 nM | 180 nM | –
CC(C)C[C@H](NC(=O)CN)B(O)O | Stable | <0.07 | > 470 | 30 | Stable | > 10000 nM | 670 nM | Stable | Stable | 21 nM | 430 nM | –
CC(C)C[C@H](NC(=O)[C@@H](N)CC(C)C)B(O)O | – | – | > 150 | – | – | > 10000 nM | – | – | – | 66 nM | 170 nM | –
CC(C)C[C@H](NC(=O)[C@@H](N)CC(N)=O)B(O)O | – | – | > 160 | – | – | > 10000 nM | – | – | – | 63 nM | 770 nM | –
CC(C)C[C@H](NC(=O)[C@@H](N)Cc1cc(F)cc(F)c1)B(O)O | – | 0.06 | 18 | 1 | – | 790 nM | 47 nM | – | – | 43 nM | 100 nM | –
CC(C)C[C@H](NC(=O)[C@@H](N)Cc1ccccc1F)B(O)O | – | – | 41 | – | – | 3100 nM | – | – | – | 76 nM | 140 nM | –
CC(C)C[C@H](NC(=O)[C@@H](N)C(C)(C)O)B(O)O | – | – | > 110 | – | – | > 10000 nM | – | – | – | 90 nM | 150 nM | –
CC(C)C[C@H](NC(=O)[C@@H](N)Cc1cccc2ccccc12)B(O)O | – | 0.07 | 6 | 0.4 | – | 150 nM | 11 nM | – | – | 26 nM | 120 nM | –
